Source: ChEMBL document CHEMBL4138107, “The discovery of novel, potent ERR-alpha inverse agonists for the treatment of triple negative breast cancer” (Eur J Med Chem, 2017)
Activity calls are given as the source filed them. The rule behind the calls is not given here.

Key:
MDA-MB-231 [1] = assay: Antitumor activity against human MDA-MB-231 cells xenografted in BALB/c nude mouse assessed as tumor size at 30 mg/kg administered every other day for 28 days measured after 30 days relative to control; type: functional
Procedure, shortened: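 MDA-MB-231 cells suspended in PBS injected subcutaneously into the right flank of 6-week-old BALB/c nude mice. Once tumors averaged >100 mm³, mice were randomized into groups of 10 and given vehicle, test compound or cyclophosphamide 30 mg/kg, dosed every other day. Mice were weighed 3 times weekly. Tumor volume = length × width² × 0.5 and was compared with the vehicle group.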

[2] = target: T1, Steroid hormone receptor ERR1 (Homo sapiens, UniProt P11474); assay: Inverse agonist activity at GAL4-DNA binding domain-fused human ERRalpha ligand binding domain expressed in HEK293 cells assessed as inhibition of transcriptional activity after 48 hrs by luciferase reporter gene assay; type: cell-based
T1 sequence (P11474 whole entry): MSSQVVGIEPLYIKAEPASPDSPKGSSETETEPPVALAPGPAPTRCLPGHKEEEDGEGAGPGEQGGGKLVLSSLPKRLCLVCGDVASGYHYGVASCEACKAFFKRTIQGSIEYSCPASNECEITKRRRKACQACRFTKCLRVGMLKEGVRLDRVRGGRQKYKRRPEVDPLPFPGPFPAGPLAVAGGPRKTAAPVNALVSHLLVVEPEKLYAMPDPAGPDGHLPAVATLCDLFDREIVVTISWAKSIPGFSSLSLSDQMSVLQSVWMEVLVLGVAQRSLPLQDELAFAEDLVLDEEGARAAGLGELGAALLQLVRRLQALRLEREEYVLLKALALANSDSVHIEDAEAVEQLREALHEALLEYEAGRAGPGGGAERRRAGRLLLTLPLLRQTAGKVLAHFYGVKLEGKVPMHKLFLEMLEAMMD
Procedure, shortened: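 HEK293 cells at 1×10⁵/well in DMEM with 10% FBS, transfected at 70-80% confluency. Per well: 20 ng GAL4-DBD-ERRα-LBD, 20 ng UAS-Luc reporter and 5 ng pRL-TK control. After 6 h at 37°C, vehicle (0.05% DMSO) or compound added for 48 h. Dual-luciferase read-out.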

MDA-MB-231 [3] = assay: Antiproliferative activity against ER deficient human MDA-MB-231 cells after 48 hrs by CCK-8 assay; type: functional, cell-based; conditions: MDA-MB-231, 48 h
Procedure, shortened: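 Cells seeded in 96-well plates and cultured overnight, then exposed to a range of compound concentrations for 48 h. CCK-8 reagent added and incubated 2 h at 37°C. Read-out is optical density at 450 nm. MDA-MB-231 maintained in L-15 with 10% FBS, L-glutamine, sodium pyruvate, pen/strep at 37°C, 5% CO2.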

MDA-MB-435 = assay: Antiproliferative activity against ER deficient human MDA-MB-435 cells after 48 hrs by CCK-8 assay; type: functional, cell-based; conditions: MDA-MB-435, 48 h
T47D = assay: Antiproliferative activity against human T47D cells harboring ER after 48 hrs by CCK-8 assay; type: functional, cell-based
MCF7 = assay: Antiproliferative activity against human MCF7 cells harboring ER after 48 hrs by CCK-8 assay; type: functional, cell-based; conditions: MCF7, 48 h
HeLa = assay: Antiproliferative activity against human HeLa cells after 48 hrs by CCK-8 assay; type: functional, cell-based
PC-3 = assay: Antiproliferative activity against human PC3 cells after 48 hrs by CCK-8 assay; type: functional, cell-based; conditions: PC-3, 48 h
LNCaP = assay: Antiproliferative activity against human LNCAP cells after 48 hrs by CCK-8 assay; type: functional, cell-based
A549 = assay: Antiproliferative activity against human A549 cells after 48 hrs by CCK-8 assay; type: functional, cell-based; conditions: A549, 48 h
MDA-MB-231 [4] = assay: Inhibition of cell migration in human MDA-MB-231 cells […] by crystal violet staining-based transwell assay; type: functional
MDA-MB-231 [5] = assay: Induction of ROS generation in human MDA-MB-231 cells after 24 hrs by DCFH-DA staining based fluorescence assay; type: functional, cell-based
Procedure, shortened: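 MDA-MB-231 cells in 96-well plates pretreated with 1-30 µmol/l compound for 24 h at 37 °C. Then loaded with DCFH-DA (10 µmol/l) for 30 min. Fluorescence read at ex 488/em 535 nm on a plate reader and expressed relative to untreated cells. Mean ± SEM, n=4.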

[6] = target: T2, Steroid hormone receptor ERR1 (Homo sapiens) (UniProt P11474); assay: Inverse agonist activity at ERRalpha in human MDA-MB-231 cells assessed as down regulation of PGC-1alpha mRNA expression at 5 to 10 uM after 48 hrs by qRT-PCR analysis; type: cell-based
T2 sequence (whole entry): T1 sequence (P11474 whole entry)
Procedure, shortened: (§1)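 MDA-MB-231 cells in 6-well plates at […]. Exposed to vehicle (DMSO) or compound for 48 h, then mRNA of ERRα target genes (PGC-1α, PDK4, osteopontin/SPP1, pS2/TFF1) quantified by real-time RT-PCR. Mean ± S.E.M. of three independent experiments.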

[7] = target: T2, Steroid hormone receptor ERR1 (Homo sapiens); assay: Inverse agonist activity at ERRalpha in human MDA-MB-231 cells assessed as down regulation of PDK4 mRNA expression at 5 to 10 uM after 48 hrs by qRT-PCR analysis; type: cell-based; procedure, shortened: as §1
[8] = target: T2, Steroid hormone receptor ERR1 (Homo sapiens); assay: Inverse agonist activity at ERRalpha in human MDA-MB-231 cells assessed as down regulation of osteopontin mRNA expression at 5 to 10 uM after 48 hrs by qRT-PCR analysis; type: cell-based; procedure, shortened: as §1
[9] = target: T2, Steroid hormone receptor ERR1 (Homo sapiens); assay: Inverse agonist activity at ERRalpha in human MDA-MB-231 cells assessed as down regulation of pS2 mRNA expression at 5 to 10 uM after 48 hrs by qRT-PCR analysis; type: cell-based; procedure, shortened: as §1
[10] = target: T2, Steroid hormone receptor ERR1 (Homo sapiens); assay: (§2) Inhibition of fluorescein-labeled PGC-1alpha binding to GAL4-DNA binding domain-fused human ERRalpha ligand binding domain expressed in HEK293 cells in presence of terbium chelate by TR-FRET assay; type: cell-based
[11] = target: T1, Steroid hormone receptor ERR1; assay: as §2; type: cell-based
MDA-MB-231 [12] = assay: Antitumor activity against human MDA-MB-231 cells xenografted in BALB/c nude mouse assessed as tumor volume at 30 mg/kg administered every other day for 28 days and measured after 30 days (reference value: 1500 mm3); type: functional
MDA-MB-231 [13] = assay: Effect on steady state ERRalpha mRNA expression in human MDA-MB-231 cells at 5 to 10 uM after 48 hrs by qRT-PCR analysis; type: ADME, cell-based; conditions: mda-mb-231, 48 h
MDA-MB-231 [14] = assay: Antitumor activity against human MDA-MB-231 cells xenografted in BALB/c nude mouse assessed as reduction in tumor growth at 30 to 100 mg/kg administered every other day […]; type: functional, organism-based
MDA-MB-231 [15] = assay: Cell migration rate in human MDA-MB-231 cells at 5 uM after 48 hrs by crystal violet staining-based transwell assay relative to control; conditions: MDA-MB-231, 48 h
MDA-MB-231 [16] = assay: Cell migration rate in human MDA-MB-231 cells at 10 uM after 48 hrs by crystal violet staining-based transwell assay relative to control; conditions: MDA-MB-231, 48 h
MDA-MB-231 [17] = assay: Cell migration rate in human MDA-MB-231 cells at 20 uM after 48 hrs by crystal violet staining-based transwell assay relative to control; conditions: MDA-MB-231, 48 h
MDA-MB-231 [18] = assay: Induction of apoptosis in human in human MDA-MB-231 cells at 10 uM after 48 hrs by Annexin V-FITC staining based fluorescence microscopic analysis

Structure (SMILES): O=P1(N(CCCl)CCCl)NCCCO1 (centres undefined) [CYCLOPHOSPHAMIDE ANHYDROUS]
- Activity (MDA-MB-231 [1]): 50.1%

Structure (SMILES): CCOc1cc(NS(C)(=O)=O)c(OCC)cc1CNC(=O)Nc1ccc(OCC)c(C(=O)Nc2ccccc2)c1
- IC50 [2]: 3.72 µM

Structure (SMILES): CCOc1cc(NS(C)(=O)=O)c(OCC)cc1CNC(=O)Nc1ccc(OCc2ccccc2)c(C(=O)OC)c1
- IC50 [2]: 4.06 µM

Structure (SMILES): CCOc1cc(NS(C)(=O)=O)c(OCC)cc1CNC(=O)Nc1ccc(OCC)c(C(=O)NCc2ccc(OC)cc2)c1
- IC50 [2]: 1.9 µM
- IC50 (MDA-MB-231 [3]): 1.46 µM
- IC50 (MDA-MB-435): 2.53 µM
- IC50 (T47D): 8.31 µM
- IC50 (MCF7): 14.1 µM
- IC50 (HeLa): 6.25 µM
- IC50 (PC-3): 5.01 µM
- IC50 (LNCaP): 11.4 µM
- IC50 (A549): 4.84 µM
- inhibition (MDA-MB-231 [4]): Dose-dependent effect
- Activity (MDA-MB-231 [5]): Active
- Activity [6]: Active
- Activity [7]: Active
- Activity [8]: Active
- Activity [9]: Active
- inhibition [10]: Dose-dependent effect
- IC50 [11]: 0.61 µM
- Activity (MDA-MB-231 [1]): 40.9%
- Activity (MDA-MB-231 [12]): 720 mm3
- Activity (MDA-MB-231 [13]): Non-Toxic
- TGI (MDA-MB-231 [14]): Active
- migration rate % at 5 µM (MDA-MB-231 [15]): 53.2%
- migration rate % at 10 µM (MDA-MB-231 [16]): 39.3%
- migration rate % at 20 µM (MDA-MB-231 [17]): 17.8%
- Activity (MDA-MB-231 [18]): Active

Structure (SMILES): CCOc1cc(NS(C)(=O)=O)c(OCC)cc1CNC(=O)Nc1ccc(OCC)c(C(=O)Nc2cccc(OC)c2)c1
- IC50 [2]: 4.23 µM

Structure (SMILES): CCOc1cc(NS(C)(=O)=O)c(OCC)cc1CNC(=O)Nc1ccc(OCC)c(C(=O)Nc2ccc(C)cc2)c1
- IC50 [2]: 3.04 µM

Structure (SMILES): CCOc1cc(NS(C)(=O)=O)c(OCC)cc1CNC(=O)Nc1ccc(OCC)c(C(=O)NCc2ccccc2)c1
- IC50 [2]: 3.81 µM

Structure (SMILES): CCOc1cc(NS(C)(=O)=O)c(OCC)cc1CNC(=O)Nc1ccccc1
- IC50 [2]: 21.1 µM

Structure (SMILES): CCOc1cc(NS(C)(=O)=O)c(OCC)cc1CNC(=O)Nc1ccc(OCC)c(C(=O)NC(C)C)c1
- IC50 [2]: 3.48 µM

Structure (SMILES): CCCCOc1ccc(NC(=O)NCc2cc(OCC)c(NS(C)(=O)=O)cc2OCC)cc1C(=O)OC
- IC50 [2]: 3.43 µM
